Source: ChEMBL document CHEMBL5338733, “Heterobifunctional Ligase Recruiters Enable pan-Degradation of Inhibitor of Apoptosis Proteins” (J Med Chem, 2023)
Values belong to the compound of their own block, whether it stands above or below them. Activity calls are given as the source filed them. The calls are words filed in the database; no cut-off is given here.

Legend:
[1] = target: Baculoviral IAP repeat-containing protein 2 (Homo sapiens) (UniProt Q13490); test: Induction of cIAP1 degradation in human MM1.S cells at 100 nM incubated for 3 hrs by diaPASEF-based analysis; type: cell-based
How it was run: (§1)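 MM.1S cells exposed to DMSO or 0.1 μM compound for 3 h, then washed with PBS and snap-frozen. Lysed in 8 M urea/EPPS pH 8.5 buffer. 50 μg protein reduced, alkylated, precipitated, then digested with LysC and trypsin. Analysed by diaPASEF on timsTOF Pro2. Missing values imputed from a Gaussian distribution; log2 fold change versus DMSO with limma statistics.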

[2] = target: E3 ubiquitin-protein ligase XIAP (Homo sapiens) (UniProt P98170); test: Induction of XIAP degradation in human MM1.S cells at 100 nM incubated for 3 hrs by diaPASEF-based analysis; type: cell-based; how it was run: as §1
MOLM-13 = test: Cytotoxicity against human MOLM-13 cells assessed as reduction in cell viability measured after 96 hrs in presence of TNF-alpha by CellTiter-Glo luminescent assay; type: functional, cell-based; settings: MOLM-13, 96 h
How it was run: (§2)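 Cells kept in RPMI-1640 with 10% FBS, 1% penicillin/streptomycin and 1% L-glutamine at 37 °C, 5% CO2. Seeded with compounds and incubated 96 h at 37 °C with TNF-α at 1 ng/mL. Viability read by CellTiter-Glo luminescence and normalized to DMSO-treated control. Mean ± SD of biological triplicates.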

DB = test: Cytotoxicity against human DB cells assessed as reduction in cell viability measured after 96 hrs in presence of TNF-alpha by CellTiter-Glo luminescent assay; type: functional, cell-based; how it was run: as §2
[3] = target: von Hippel-Lindau disease tumor suppressor (Homo sapiens) (UniProt P40337); test: Induction of VHL19 degradation in human MM1.S cells at 1 uM incubated for 16 hrs by western blot analysis; type: cell-based
How it was run: (§3)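 MM.1S cells treated 16 h at the stated concentration. Lysed, run on SDS-PAGE and transferred to PVDF. Probed with primary antibodies overnight at 4 °C, then HRP secondaries, with ECL detection. Band densitometry normalized to loading control and to DMSO-treated cells. Averages of at least three independent experiments.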

[4] = target: E3 ubiquitin-protein ligase XIAP (Homo sapiens) (UniProt P98170); test: Induction of XIAP degradation in human MM1.S cells at 1 uM incubated for 16 hrs by western blot analysis; type: cell-based; how it was run: as §3
[5] = target: Baculoviral IAP repeat-containing protein 3 (Homo sapiens) (UniProt Q13489); test: Induction of cIAP2 degradation in human MM1.S cells at 1 uM incubated for 16 hrs by western blot analysis; type: cell-based; how it was run: as §3
K562 = test: Cytotoxicity against human K562 cells assessed as reduction in cell viability measured after 96 hrs in presence of TNF-alpha by CellTiter-Glo luminescent assay; type: functional, cell-based; settings: K562, 96 h; how it was run: as §2
[6] = target: von Hippel-Lindau disease tumor suppressor (Homo sapiens) (UniProt P40337); test: Induction of VHL30 degradation in human MM1.S cells at 1 uM incubated for 16 hrs by western blot analysis; type: cell-based; how it was run: as §3
NCI-H929 = test: Cytotoxicity against human NCI-H929 cells assessed as reduction in cell viability measured after 96 hrs in presence of TNF-alpha by CellTiter-Glo luminescent assay; type: functional, cell-based; settings: NCI-H929, 96 h
How it was run: (§4)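 Cells seeded with compound at indicated concentrations ± TNF-α 1 ng/mL, incubated 96 h at 37 °C; viability by CellTiter-Glo luminescence, normalized to DMSO control; mean ± SD of biological triplicates. NCI-H929 cultured in RPMI-1640/10% FBS with 2-mercaptoethanol and sodium pyruvate; other lines in RPMI-1640/10% FBS, 37 °C, 5% CO2.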

HEL = test: Cytotoxicity against human HEL cells assessed as reduction in cell viability measured after 96 hrs in presence of TNF-alpha by CellTiter-Glo luminescent assay; type: functional, cell-based; how it was run: as §2
[7] = target: Baculoviral IAP repeat-containing protein 2 (Homo sapiens) (UniProt Q13490); test: Induction of cIAP1 degradation in human MM1.S cells assessed as remaining protein level at 0.1 uM incubated for 16 hrs by western blot analysis; type: cell-based
How it was run: (§5)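 Lysed, run on SDS-PAGE and transferred to PVDF. Probed with primary antibodies overnight at 4 °C, then HRP secondaries, with ECL detection. Band densitometry normalized to loading control and to DMSO-treated cells. Averages of at least three independent experiments.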

[8] = target: von Hippel-Lindau disease tumor suppressor (Homo sapiens) (UniProt P40337); test: Induction of VHL30 degradation in human MM1.S cells assessed as remaining protein level at 0.1 uM incubated for 16 hrs by western blot analysis; type: cell-based; how it was run: as §3
SUD4 = test: Cytotoxicity against human SU-DHL-4 cells assessed as reduction in cell viability measured after 96 hrs in presence of TNF-alpha by CellTiter-Glo luminescent assay; type: functional, cell-based; settings: SU-DHL-4, 96 h; how it was run: as §2
JJN-3 = test: Cytotoxicity against human JJN-3 cells assessed as reduction in cell viability measured after 96 hrs in presence of TNF-alpha by CellTiter-Glo luminescent assay; type: functional, cell-based; settings: JJN-3, 96 h; how it was run: as §2
SU-DHL-6 = test: Cytotoxicity against human SU-DHL-6 cells assessed as reduction in cell viability measured after 96 hrs in presence of TNF-alpha by CellTiter-Glo luminescent assay; type: functional, cell-based; settings: SU-DHL-6, 96 h; how it was run: as §4
RPMI-8226 = test: Cytotoxicity against human RPMI-8226 cells assessed as reduction in cell viability measured after 96 hrs in presence of TNF-alpha by CellTiter-Glo luminescent assay; type: functional, cell-based; settings: RPMI-8226, 96 h; how it was run: as §2
[9] = target: Baculoviral IAP repeat-containing protein 2 (Homo sapiens) (UniProt Q13490); test: Induction of cIAP1 degradation in human MM1.S cells at 1 uM incubated for 16 hrs by western blot analysis; type: cell-based; how it was run: as §3
[10] = target: Baculoviral IAP repeat-containing protein 3 (Homo sapiens) (UniProt Q13489); test: Induction of cIAP2 degradation in human MM1.S cells assessed as remaining protein level at 0.1 uM incubated for 16 hrs by western blot analysis; type: cell-based; how it was run: as §5
[11] = target: Protein cereblon-IAP (Homo sapiens) (UniProt P98170+Q13489+Q13490+Q96SW2); test: PROTAC activity at CRBN/IAP in human MM1.S cells assessed as induction of CRBN degradation at 100 nM incubated for 3 hrs by diaPASEF-based analysis; type: cell-based; how it was run: as §1
[12] = target: Protein cereblon/E3 ubiquitin-protein ligase XIAP (Homo sapiens) (UniProt P98170+Q96SW2); test: PROTAC activity at CRBN/IAP in human MM1.S cells assessed as induction of XIAP degradation at 0.1 uM incubated for 3 hrs by diaPASEF-based proteomics analysis; type: cell-based; how it was run: as §1
[13] = target: Protein cereblon/Baculoviral IAP repeat-containing protein 3 (Homo sapiens) (UniProt Q13489+Q96SW2); test: PROTAC activity at CRBN/IAP in human MM1.S cells assessed as induction of cIAP2 degradation at 100 nM incubated for 3 hrs by diaPASEF-based analysis; type: cell-based; how it was run: as §1
[14] = target: Protein cereblon/Zinc finger protein Aiolos (Homo sapiens) (UniProt Q96SW2+Q9UKT9); test: PROTAC activity at CRBN/IKZF3 in human MM1.S cells assessed as induction of IKZF3 degradation at 100 nM incubated for 3 hrs by diaPASEF-based analysis; type: cell-based; how it was run: as §1
[15] = target: Protein cereblon/Baculoviral IAP repeat-containing protein 2 (Homo sapiens) (UniProt Q13490+Q96SW2); test: PROTAC activity at CRBN/IAP in human MM1.S cells assessed as induction of cIAP1 degradation at 100 nM incubated for 3 hrs by diaPASEF-based analysis; type: cell-based; how it was run: as §1
[16] = target: Cereblon/Ikaros (Homo sapiens) (UniProt Q96SW2+Q13422); test: PROTAC activity at CRBN/IKZF1 in human MM1.S cells assessed as induction of IKZF1 degradation at 100 nM incubated for 3 hrs by diaPASEF-based analysis; type: cell-based; how it was run: as §1
[17] = target: von Hippel-Lindau disease tumor suppressor (Homo sapiens) (UniProt P40337); test: Induction of VHL degradation in human MM1.S cells at 100 nM incubated for 3 hrs by diaPASEF-based analysis; type: cell-based; how it was run: as §1

Chain of von Hippel-Lindau disease tumor suppressor (Homo sapiens) (P40337 whole entry, looked up): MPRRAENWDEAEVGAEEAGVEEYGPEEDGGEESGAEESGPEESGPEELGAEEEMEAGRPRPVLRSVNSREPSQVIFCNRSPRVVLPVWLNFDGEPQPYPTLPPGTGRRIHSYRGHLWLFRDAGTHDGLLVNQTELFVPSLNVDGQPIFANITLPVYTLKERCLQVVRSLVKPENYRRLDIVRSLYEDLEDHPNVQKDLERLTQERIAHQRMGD
Chain of Baculoviral IAP repeat-containing protein 2 (Homo sapiens) (Q13490 whole entry): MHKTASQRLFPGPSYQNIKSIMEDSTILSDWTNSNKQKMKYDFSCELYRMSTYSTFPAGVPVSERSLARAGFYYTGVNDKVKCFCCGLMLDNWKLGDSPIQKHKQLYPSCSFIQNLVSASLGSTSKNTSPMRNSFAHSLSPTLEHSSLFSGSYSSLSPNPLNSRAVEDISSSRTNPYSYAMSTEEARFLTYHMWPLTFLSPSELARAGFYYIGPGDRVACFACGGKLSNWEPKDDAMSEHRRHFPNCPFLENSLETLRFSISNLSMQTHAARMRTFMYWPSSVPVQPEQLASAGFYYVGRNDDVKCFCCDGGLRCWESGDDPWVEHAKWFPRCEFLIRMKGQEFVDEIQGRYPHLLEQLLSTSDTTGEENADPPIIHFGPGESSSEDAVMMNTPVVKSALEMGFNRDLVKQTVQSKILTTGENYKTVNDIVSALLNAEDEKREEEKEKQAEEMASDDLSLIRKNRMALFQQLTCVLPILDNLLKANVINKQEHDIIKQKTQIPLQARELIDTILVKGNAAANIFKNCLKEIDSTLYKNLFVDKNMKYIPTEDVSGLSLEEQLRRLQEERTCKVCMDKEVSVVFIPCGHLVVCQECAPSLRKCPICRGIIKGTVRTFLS
Chain of Baculoviral IAP repeat-containing protein 3 (Homo sapiens) (Q13489 whole entry): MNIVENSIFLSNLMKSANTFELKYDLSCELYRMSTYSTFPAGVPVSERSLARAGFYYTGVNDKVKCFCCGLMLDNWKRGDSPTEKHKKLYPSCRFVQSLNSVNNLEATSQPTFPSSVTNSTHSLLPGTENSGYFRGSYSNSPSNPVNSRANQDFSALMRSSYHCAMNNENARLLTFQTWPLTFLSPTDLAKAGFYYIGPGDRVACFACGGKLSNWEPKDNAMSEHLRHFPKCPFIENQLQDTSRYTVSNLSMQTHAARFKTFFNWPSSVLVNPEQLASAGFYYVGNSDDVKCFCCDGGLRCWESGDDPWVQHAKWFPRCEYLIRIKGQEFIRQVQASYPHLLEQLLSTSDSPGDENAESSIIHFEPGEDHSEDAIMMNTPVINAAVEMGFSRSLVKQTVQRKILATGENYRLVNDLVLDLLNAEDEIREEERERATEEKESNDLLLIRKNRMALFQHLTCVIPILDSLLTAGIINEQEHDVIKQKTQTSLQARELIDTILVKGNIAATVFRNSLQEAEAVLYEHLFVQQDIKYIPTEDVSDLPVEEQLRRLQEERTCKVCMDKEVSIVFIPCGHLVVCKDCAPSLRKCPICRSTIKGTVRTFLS
Chain of E3 ubiquitin-protein ligase XIAP (Homo sapiens) (P98170 whole entry): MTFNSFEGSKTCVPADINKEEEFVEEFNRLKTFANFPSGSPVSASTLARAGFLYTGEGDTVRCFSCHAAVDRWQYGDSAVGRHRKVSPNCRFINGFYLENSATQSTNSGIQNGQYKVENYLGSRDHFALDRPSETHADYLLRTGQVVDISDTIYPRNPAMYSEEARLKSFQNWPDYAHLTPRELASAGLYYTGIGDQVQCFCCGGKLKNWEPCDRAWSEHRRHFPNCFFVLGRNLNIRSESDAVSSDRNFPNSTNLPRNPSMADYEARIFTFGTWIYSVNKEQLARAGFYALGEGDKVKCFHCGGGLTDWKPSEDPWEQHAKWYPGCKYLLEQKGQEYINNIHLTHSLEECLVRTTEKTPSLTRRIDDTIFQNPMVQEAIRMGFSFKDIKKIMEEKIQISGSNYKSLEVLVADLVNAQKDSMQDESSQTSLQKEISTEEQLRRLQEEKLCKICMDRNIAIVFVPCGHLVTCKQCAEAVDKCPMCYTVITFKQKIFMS
Chain of Protein cereblon/Zinc finger protein Aiolos (Homo sapiens) (Q96SW2 whole entry, looked up): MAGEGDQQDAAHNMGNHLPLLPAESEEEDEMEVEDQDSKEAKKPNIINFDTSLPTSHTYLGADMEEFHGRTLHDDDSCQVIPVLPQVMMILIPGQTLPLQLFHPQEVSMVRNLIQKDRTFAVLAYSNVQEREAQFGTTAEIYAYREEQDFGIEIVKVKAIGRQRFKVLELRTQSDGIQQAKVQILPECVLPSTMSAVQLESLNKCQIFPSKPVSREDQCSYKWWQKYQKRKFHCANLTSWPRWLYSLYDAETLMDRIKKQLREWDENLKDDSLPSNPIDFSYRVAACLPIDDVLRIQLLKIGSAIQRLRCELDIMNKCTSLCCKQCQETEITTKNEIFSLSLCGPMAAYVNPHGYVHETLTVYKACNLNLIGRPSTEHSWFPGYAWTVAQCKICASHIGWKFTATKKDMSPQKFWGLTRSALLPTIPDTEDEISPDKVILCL
Chain of Protein cereblon/Zinc finger protein Aiolos (Homo sapiens) (Q9UKT9 whole entry, looked up): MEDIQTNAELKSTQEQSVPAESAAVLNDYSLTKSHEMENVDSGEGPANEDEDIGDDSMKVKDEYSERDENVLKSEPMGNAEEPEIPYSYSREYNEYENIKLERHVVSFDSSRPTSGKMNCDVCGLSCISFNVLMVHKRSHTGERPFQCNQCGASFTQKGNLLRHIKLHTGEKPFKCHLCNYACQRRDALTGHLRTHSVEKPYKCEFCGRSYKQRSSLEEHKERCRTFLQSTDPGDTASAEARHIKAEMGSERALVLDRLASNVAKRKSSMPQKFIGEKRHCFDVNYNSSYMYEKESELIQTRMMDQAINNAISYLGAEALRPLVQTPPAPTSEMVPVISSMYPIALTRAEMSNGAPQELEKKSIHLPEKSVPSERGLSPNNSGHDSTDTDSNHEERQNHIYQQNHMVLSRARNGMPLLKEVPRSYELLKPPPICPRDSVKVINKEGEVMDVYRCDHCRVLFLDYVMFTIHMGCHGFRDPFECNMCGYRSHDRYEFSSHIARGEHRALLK
Chain of Protein cereblon/Baculoviral IAP repeat-containing protein 3 (Homo sapiens) (Q13489 whole entry, looked up): as the sequence (Q13489 whole entry) above
Chain of Protein cereblon/Baculoviral IAP repeat-containing protein 3 (Homo sapiens) (Q96SW2 whole entry, looked up): as the sequence (Q96SW2 whole entry, looked up) above
Chain of Protein cereblon/Baculoviral IAP repeat-containing protein 2 (Homo sapiens) (Q13490 whole entry, looked up): as the sequence (Q13490 whole entry) above
Chain of Protein cereblon/Baculoviral IAP repeat-containing protein 2 (Homo sapiens) (Q96SW2 whole entry, looked up): as the sequence (Q96SW2 whole entry, looked up) above
Chain of Protein cereblon/E3 ubiquitin-protein ligase XIAP (Homo sapiens) (P98170 whole entry, looked up): as the sequence (P98170 whole entry) above
Chain of Protein cereblon/E3 ubiquitin-protein ligase XIAP (Homo sapiens) (Q96SW2 whole entry, looked up): as the sequence (Q96SW2 whole entry, looked up) above
Chain of Protein cereblon-IAP (Homo sapiens) (P98170 whole entry, looked up): as the sequence (P98170 whole entry) above
Chain of Protein cereblon-IAP (Homo sapiens) (Q13489 whole entry, looked up): as the sequence (Q13489 whole entry) above
Chain of Protein cereblon-IAP (Homo sapiens) (Q13490 whole entry, looked up): as the sequence (Q13490 whole entry) above
Chain of Protein cereblon-IAP (Homo sapiens) (Q96SW2 whole entry, looked up): as the sequence (Q96SW2 whole entry, looked up) above

Activity [1]: Active
Activity [2]: inactive
Structure (SMILES): CN[C@@H](C)C(=O)N[C@@H](C(=O)N1CCC[C@H]1C(=O)N[C@@H]1c2ccccc2C[C@@H]1OCC#CC#CCO[C@H]1Cc2ccccc2[C@H]1NC(=O)[C@@H]1CCCN1C(=O)[C@H](NC(=O)[C@H](C)NC)C1CCCCC1)C1CCCCC1

Activity [3]: inactive
Activity [4]: inactive
Activity [5]: inactive
Activity [6]: inactive
Activity [7]: 95%
Activity [8]: 95%
Activity [9]: inactive
Activity [10]: 81%
Structure (SMILES): Cc1ncsc1-c1ccc(CNC(=O)[C@@H]2C[C@@H](O)CN2C(=O)[C@@H](NC(=O)C2(C#N)CC2)C(C)(C)C)cc1
IC50 (MOLM-13): > 10 µM
IC50 (DB): > 10 µM
IC50 (K562): > 10 µM
IC50 (NCI-H929): > 10 µM
IC50 (HEL): > 10 µM
IC50 (SUD4): > 10 µM
IC50 (JJN-3): > 10 µM
IC50 (SU-DHL-6): > 10 µM
IC50 (RPMI-8226): > 10 µM

Activity [11]: inactive
Activity [12]: Active
Activity [13]: inactive
Activity [14]: inactive
Activity [15]: inactive
Activity [16]: inactive
Activity [17]: inactive
Structure (SMILES): CN[C@@H](C)C(=O)N[C@H](C(=O)N1C[C@@H](Oc2cccc(OCCCCCCOCCCCCCOCCCCCCNc3cccc4c3C(=O)N(C3CCC(=O)NC3=O)C4=O)c2)C[C@H]1C(=O)N[C@@H]1CCCc2ccccc21)C1CCCCC1 (stereo partly specified)
